Published values collected from several papers.
Sample: plasma

SMILES | system | conditions | AUC(0-inf)
C1=C/COCc2cc(ccc2OCCN2CCCC2)Nc2nccc(n2)-c2cccc(c2)COC/1 | male Sprague-Dawley rat | oral, 36 mg/kg | 3320 ng·h/mL
C[C@H]1Oc2cc(cnc2N)-c2c(nn(C)c2C#N)CN(C)C(=O)c2ccc(F)cc21 | Sprague-Dawley rat | intravenous, 1 mg/kg, single dose | 4470 ng·h/mL
Cc1nc(Nc2ncc(C(=O)Nc3c(C)cccc3Cl)s2)cc(N2CCN(CCO)CC2)n1 | male Sprague-Dawley rat | oral, 5 mg/kg, single dose | 0.199 µM·h
Cn1c(=O)c2[nH]cnc2n(C)c1=O | male Sprague-Dawley rat | intravenous, 22.5 mg/kg | 59400 ng·h/mL
COc1ccc(N(Cc2csc(-c3ccccc3)n2)C(=O)CCCCCC(=O)NO)cc1 | female Sprague-Dawley rat | oral, 30 mg/kg | 32.4 ng·h/mL
COc1nc(-c2cccc(-c3ccccc3)c2C)ccc1CNCCNC(=O)CCCCCCCCCCC(=O)N1CCN(CCNC(=O)c2cc3c(=O)n4cccc(C)c4nc3n(CCc3cccs3)c2=N)CC1 | male Sprague-Dawley rat | oral, 40 mg/kg | 305 ng·h/mL
CC(=O)O[C@@H]1CC[C@@]2(C)[C@@H](CC[C@]3(C)[C@@H]2C(=O)C=C2[C@@H]4[C@@H](C)[C@H](C)CC[C@]4(C)CC[C@]23C)[C@@]1(C)C(=O)O | female Wistar rat | oral, 1 mg/kg, single dose | 50200 ng·h/mL
C[C@H]1[C@@H](O)O[C@@H]2O[C@@]3(C)CC[C@H]4[C@H](C)CC[C@@H]1[C@@]24OO3 | male Sprague-Dawley rat | oral, 10 mg/kg | 271 ng·h/mL
COc1ccc(-c2coc3cc(O)cc(O)c3c2=O)cc1 | rat | intravenous, 2 mg/kg | 683 ng·h/mL
CNC(=O)c1cc(Oc2ccc(NC(=O)Nc3ccc(Cl)c(C(F)(F)F)c3)cc2)ccn1 | male Sprague-Dawley rat | oral, 100 mg/kg, single dose | 18400 ng·h/mL
CONC(=O)c1cccc2c1cc(C)n2-c1nc2c(c(NCc3ccccc3)n1)CCCN2 | male Sprague-Dawley rat | oral, 10 mg/kg, single dose | 38.9 ng·h/mL
O=C1CCC(N2Cc3cc(C4CCN(Cc5ccccc5)CC4)ccc3C2=O)C(=O)N1 (stereo not drawn) | male Sprague-Dawley rat | oral, 3 mg/kg | 349 ng·h/mL
CCN(CC)Cc1ccc2cc(COC(=O)Nc3ccc(C(=O)NO)cc3)ccc2c1 | male Sprague-Dawley rat | oral, 10 mg/kg | 8730 ng·h/mL
COc1cc(-c2cc(C(C)=O)n3ccccc23)c(OC)cc1Cn1ccnc1 | male Sprague-Dawley rat | intravenous, 5 mg/kg | 4300 ng·h/mL
C=CC(=O)N1CCC([C@@H]2CCNc3c(C(N)=O)c(-c4ccc(Oc5ccccc5)cc4)nn32)CC1 | Sprague-Dawley rat | oral, 16 mg/kg | 1460 ng·h/mL
